Consider 35 compounds from ChEMBL document CHEMBL1909507, “Substituted phenyl 4-(2-oxoimidazolidin-1-yl)benzenesulfonamides as antimitotics. Antiproliferative, antiangiogenic and antitumoral activity, and quantitative structure-activity relationships” (Eur J Med Chem, 2011).

For assay [1], the system named is MCF7. As to the kind of experiment: Antiproliferative activity against human MCF7 cells after 48 hrs by SRB assay. The settings on record: MCF7, 48 h. Format: functional, cell-based. In outline: (§1)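 Adherent cells were seeded per line (e.g. HT-29 5000, M21 3500, MCF7 7500, CHO and CHO-VV 3-2 and CHO-TAX 5-6 1000 cells/well) and grown 24 h at 37 °C, 5% CO₂. DMSO-solubilized drug was diluted in medium and added at 1000–0.98 nM for 48 h. Cells were fixed with cold 10% TCA and stained with 0.1% sulforhodamine B, with absorbance read at 530–565 nm.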
(Sulforhodamine B stains cellular protein and so reports cell mass.)

Assay [2] concerns HT-29. As to the kind of experiment: Antiproliferative activity against human HT-29 cells after 48 hrs by SRB assay. The settings on record: HT-29, 48 h. Format: functional, cell-based. In outline:
as §1

The subject of assay [3] is M21. As to the kind of experiment: Antiproliferative activity against human M21 cells after 48 hrs by SRB assay. The settings on record: M21, 48 h. In kind it is functional, cell-based. In outline:
as §1

Assay [4] can be described thus: Antiproliferative activity against mouse P388D1 after 48 hrs by SRB assay. The settings on record: P388D1, 48 h.
Assay [5] is described as follows: Antiproliferative activity against mouse B16F0 after 48 hrs by SRB assay.
The test system of assay [6] is CHO-VV 3-2. As to the kind of experiment: Ratio of IC50 for colchicine and vinblastine-resistant CHO-VV 3-2 cells to IC50 for CHO cells. In kind it is functional, Cricetulus griseus. In outline:
(§2)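 Each ratio is the IC50 in the resistant line divided by the IC50 in its parental line (CHO for CHO-TAX 5-6 and CHO-VV 3-2; CEM for CEM-VLB).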

The nature of assay [7]: Antiproliferative activity against human multidrug-resistant CEM/VLB cells after 48 hrs by SRB assay. Format: functional.
Assay [8] has as its system CHO-TAX 5-6. As to the kind of experiment: Ratio of IC50 for paclitaxel-resistant CHO-TAX 5-6 cells to IC50 for CHO cells. In kind it is functional, Cricetulus griseus. In outline:
as §2

Assay [9] concerns CCRF-CEM. The assay is described as follows: Ratio of IC50 for human multidrug-resistant CEM/VLB cells to IC50 for human CEM cells. Format: functional. In outline:
as §2

Assay [10] relates to MDA-MB-231. The assay is described as follows: Displacement of N,N'-ethylenebis(iodoacetamide) from beta-tubulin colchicine-binding site in human MDA-MB-231 cells at 1000 times IC50 preincubated for 2 hrs before N,N'-ethylenebis(iodoacetamide) addition measured after 1.5 hrs by chemiluminescence assay. Format: cell-based. In outline: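 EBI (100, final) was added for 1.5 h at 37 °C with drug present; control was 0.5% DMSO. Sonicated lysates (20 µg protein) were run on 10% SDS-PAGE and blotted with anti-β-tubulin TUB 2.1. The β-tubulin–EBI adduct was scored by ECL.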

A word on the IC50: it is the point on the concentration scale where inhibition reaches its midpoint. Read a low IC50 as greater potency.

Active and inactive are the calls of the source. The rule behind the calls is not given here.

Take `COc1ccc(NS(=O)(=O)c2ccc(N3CCNC3=O)cc2)cc1OC`: the IC50 in [1] came to 610 nM; in [2], 520 nM; in assay [3] it was 340 nM.
The like results for `O=C1NCCN1c1ccc(S(=O)(=O)Nc2ccc(F)c(F)c2)cc1` were, in that order, 620 nM, 350 nM and 220 nM.
The like results for `COc1ccccc1NS(=O)(=O)c1ccc(N2CCNC2=O)cc1` were, in that order, 770 nM, 550 nM and 300 nM.
For `O=C1NCCN1c1ccc(S(=O)(=O)Nc2ccc3c(c2)CCC3)cc1`, in that order: 240 nM, 190 nM and 130 nM.
Take `CC(=O)O[C@H]1C(=O)[C@@]2(C)[C@H]([C@H](OC(=O)c3ccccc3)[C@]3(O)C[C@H](OC(=O)[C@H](O)[C@@H](NC(=O)c4ccccc4)c4ccccc4)C(C)=C1C3(C)C)[C@]1(OC(C)=O)CO[C@@H]1C[C@@H]2O` [PACLITAXEL]: the IC50 was 35 nM in assay [4] and 28 nM in [5].
With `CC(C)(C)c1ccc(NS(=O)(=O)c2ccc(N3CCNC3=O)cc2)cc1`, the IC50 in assay [1], in assay [2] and in assay [3] was over 1000 nM in each case.
As to `N#CCc1ccc(NS(=O)(=O)c2ccc(N3CCNC3=O)cc2)cc1`, the IC50 in assay [1], in assay [2] and in assay [3] was over 1000 nM each time.
For `O=C1NCCN1c1ccc(S(=O)(=O)Nc2ccc(Cl)cc2)cc1`, the IC50 in assay [1] amounted to 170 nM; in [2], 220 nM; in assay [3], 90 nM.
With `O=C1NCCN1c1ccc(S(=O)(=O)Nc2ccc(OC(F)F)cc2)cc1`, the IC50 is 760 nM in [1], 650 nM in assay [2] and 410 nM in assay [3].
With `CC[C@]1(O)C[C@@H]2CN(CCc3c([nH]c4ccccc34)[C@@](C(=O)OC)(c3cc4c(cc3OC)N(C)[C@H]3[C@@](O)(C(=O)OC)[C@H](OC(C)=O)[C@]5(CC)C=CCN6CC[C@]43[C@@H]65)C2)C1` [VINBLASTINE], the “Ratio IC50” value in assay [6] is recorded as 3.9; in assay [8] it was 0.41; in assay [9], 1579. For the same compound, the 50% inhibitory concentration (IC50) in assay [7] was determined as 600 nM; in [4], 1.8 nM; in assay [5], 0.099 nM.
In the case of `COc1ccc(NS(=O)(=O)c2ccc(N3CCNC3=O)cc2)cc1`, the IC50 in assay [1] is over 1000 nM; in [2], 800 nM; in assay [3] it was 580 nM.
The like results for `CCc1ccccc1NS(=O)(=O)c1ccc(N2CCNC2=O)cc1` were, in that order, 350 nM, 240 nM and 180 nM.
The like results for `CCCCCc1ccc(NS(=O)(=O)c2ccc(N3CCNC3=O)cc2)cc1` were, in that order, over 1000 nM, 990 nM and 870 nM.
For `CCCCOc1ccc(NS(=O)(=O)c2ccc(N3CCNC3=O)cc2)cc1`, in that order: 870 nM, 630 nM and 580 nM.
Consider `CCCCCCOc1ccc(NS(=O)(=O)c2ccc(N3CCNC3=O)cc2)cc1`, for which the IC50 in [1], in assay [2] and in assay [3] was over 1000 nM each time.
Turning to `O=C1NCCN1c1ccc(S(=O)(=O)Nc2ccccc2)cc1`, the IC50 amounted to 470 nM in assay [1], 280 nM in assay [2] and 200 nM in assay [3].
As to `Cc1cccc(NS(=O)(=O)c2ccc(N3CCNC3=O)cc2)c1C`, the IC50 in [1] was found to be 230 nM; in assay [2] it was 190 nM; in assay [3], 110 nM.
The like results for `Cc1ccc(NS(=O)(=O)c2ccc(N3CCNC3=O)cc2)cc1C` were, in that order, 230 nM, 230 nM and 94 nM.
In the case of `CCc1ccc(NS(=O)(=O)c2ccc(N3CCNC3=O)cc2)cc1`, the IC50 in assay [1] turned out to be 810 nM; in [2], 660 nM; in [3], 480 nM.
`COc1cc2c(c(OC)c1OC)-c1ccc(OC)c(=O)cc1[C@@H](NC(C)=O)CC2` [COLCHICINE]: the IC50 in assay [7] amounted to 360 nM; in [4], 28 nM; in [5], 13 nM.
As to `O=C1NCCN1c1ccc(S(=O)(=O)Nc2ccc(I)cc2)cc1`, the IC50 stood at 600 nM in [1], 650 nM in assay [2] and 260 nM in assay [3].
As to `CCC(C)c1ccc(NS(=O)(=O)c2ccc(N3CCNC3=O)cc2)cc1` (stereo not given), the IC50 in assay [1], in [2] and in assay [3] was over 1000 nM in each case.
As to `CCCCCCCc1ccc(NS(=O)(=O)c2ccc(N3CCNC3=O)cc2)cc1`, the IC50 in assay [1], in assay [2] and in [3] was over 1000 nM each time.
With `O=C(CI)NCCNC(=O)CI`, in assay [10], the outcome was inactive.
Consider `Cc1ccccc1NS(=O)(=O)c1ccc(N2CCNC2=O)cc1`, for which the IC50 in assay [1] amounted to 280 nM; in assay [2] it was 200 nM; in assay [3], 150 nM.
For `O=C1NCCN1c1ccc(S(=O)(=O)Nc2ccc(Br)cc2)cc1`, in that order: 240 nM, 300 nM and 130 nM.
Take `CC(C)(C)c1cc(NS(=O)(=O)c2ccc(N3CCNC3=O)cc2)cc(C(C)(C)C)c1`: the IC50 in [1], in [2] and in assay [3] was over 1000 nM each time.
Consider `O=C1NCCN1c1ccc(S(=O)(=O)Nc2cccc(Oc3ccccc3)c2)cc1`, for which the IC50 in assay [1] is 220 nM; in assay [2], 200 nM; in assay [3], 83 nM.
The like results for `CCCCc1ccc(NS(=O)(=O)c2ccc(N3CCNC3=O)cc2)cc1` were, in that order, 770 nM, 610 nM and 450 nM.
The like results for `O=C1NCCN1c1ccc(S(=O)(=O)Nc2ccc(C3CCCCC3)cc2)cc1` were, in that order, over 1000 nM, over 1000 nM and over 1000 nM.
Turning to `Cc1ccc(NS(=O)(=O)c2ccc(N3CCNC3=O)cc2)c(C)c1`, the figures for the IC50 in assay [1], in assay [2] and in assay [3] were 230 nM, 180 nM and 150 nM, respectively.
In the case of `Cc1ccc(NS(=O)(=O)c2ccc(N3CCNC3=O)cc2)cc1`, the IC50 in assay [1] is 610 nM; in assay [2], 480 nM; in assay [3] it was 260 nM.
The like results for `O=C1NCCN1c1ccc(S(=O)(=O)Nc2ccc(F)cc2)cc1` were, in that order, 690 nM, 370 nM and 230 nM.
In the case of `O=C1NCCN1c1ccc(S(=O)(=O)Nc2ccc3c(c2)OCO3)cc1`, the IC50 was determined as 460 nM in assay [1], 280 nM in assay [2] and 190 nM in [3].
In the case of `O=C1NCCN1c1ccc(S(=O)(=O)Nc2ccc3c(c2)Cc2ccccc2-3)cc1`, the IC50 in assay [1] stood at 480 nM; in [2], 450 nM; in [3], 370 nM.
